According to ChEMBL document CHEMBL1129363, “(S)-13-[(dimethylamino)methyl]-10,11,14,15-tetrahydro-4,9:16, 21-dimetheno-1H, 13H-dibenzo[e,k]pyrrolo[3,4-h][1,4,13]oxadiazacyclohexadecene-1,3(2H)-d ione (LY333531) and related analogues: isozyme selective inhibitors of protein kinase C beta” (J Med Chem, 1996):

Tests used:
[1] = Inhibition of Bovine heart cAMP-dependent protein kinase; set-up: species or system Bos taurus
Outline: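 Bovine heart cAMP-dependent kinase catalytic subunit with 200 µg/mL histone type HL substrate in 20 mM HEPES pH 7.5, 10 mM MgCl₂, 30 µM [γ-³²P]ATP; inhibitor in DMSO; 30 °C, 10 min; TCA-stopped, precipitate filtered and scintillation-counted. Average of at least three independent determinations from eight-point titration curves.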

[2] = target: Proto-oncogene tyrosine-protein kinase Src (Homo sapiens, UniProt P12931); test: Inhibition of src kinase
[3] = target: T1, Protein kinase C epsilon type (Homo sapiens, UniProt Q02156); test: Inhibition of Protein kinase C epsilon
T1 sequence (Q02156 whole entry): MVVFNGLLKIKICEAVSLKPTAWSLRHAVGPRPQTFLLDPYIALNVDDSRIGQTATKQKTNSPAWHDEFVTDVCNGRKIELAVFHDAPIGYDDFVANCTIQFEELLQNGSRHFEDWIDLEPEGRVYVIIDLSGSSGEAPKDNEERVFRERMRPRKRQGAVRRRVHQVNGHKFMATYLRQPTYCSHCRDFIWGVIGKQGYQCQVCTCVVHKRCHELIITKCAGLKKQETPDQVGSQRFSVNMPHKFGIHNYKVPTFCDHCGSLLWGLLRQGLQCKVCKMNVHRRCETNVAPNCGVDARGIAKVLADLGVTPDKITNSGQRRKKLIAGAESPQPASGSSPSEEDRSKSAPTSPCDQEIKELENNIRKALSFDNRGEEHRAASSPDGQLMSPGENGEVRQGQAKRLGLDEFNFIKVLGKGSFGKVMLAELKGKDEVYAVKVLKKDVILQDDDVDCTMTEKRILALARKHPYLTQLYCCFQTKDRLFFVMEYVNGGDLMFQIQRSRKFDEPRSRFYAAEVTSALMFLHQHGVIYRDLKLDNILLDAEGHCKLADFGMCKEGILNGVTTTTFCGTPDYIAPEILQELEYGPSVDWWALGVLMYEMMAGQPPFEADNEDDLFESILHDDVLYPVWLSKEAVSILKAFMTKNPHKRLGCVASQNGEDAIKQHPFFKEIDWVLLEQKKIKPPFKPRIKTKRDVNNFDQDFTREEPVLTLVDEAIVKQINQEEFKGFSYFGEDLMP

[4] = Effective dose against plasminogen activator activity stimulated by phorbol ester in endothelial cells; type: functional; settings: Endothelial cell; read-out: ED50 (the source's name)
[5] = Effective concentration for 50% inhibition of endothelial cell based plasminogen activity relative to control by beta-PDBu stimulation; type: functional
Outline: (§1)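 Bovine retinal capillary endothelial cells (passages 3–10), grown to confluence (10⁵ cells/well) in EGM with 10% FBS, switched to DME/10% FBS 24 h before assay; treated with 4β-PDBu plus compound in DMSO, 37 °C, 48 h. Lysate (25 mM NH₄OH, 0.5% Triton X-100) incubated with plasminogen and 1 mM chromogenic substrate, 25 °C 45 min, A410 against urokinase/tPA standard curve.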

[6] = Inhibition of rat brain Casein kinase II
[7] = target: Protein kinase C eta type (Homo sapiens, UniProt P24723); test: Inhibition of Protein kinase C eta
[8] = target: T2, Protein kinase C zeta type (Homo sapiens, UniProt Q05513); test: Inhibition of Protein kinase C zeta
T2 sequence (Q05513 whole entry): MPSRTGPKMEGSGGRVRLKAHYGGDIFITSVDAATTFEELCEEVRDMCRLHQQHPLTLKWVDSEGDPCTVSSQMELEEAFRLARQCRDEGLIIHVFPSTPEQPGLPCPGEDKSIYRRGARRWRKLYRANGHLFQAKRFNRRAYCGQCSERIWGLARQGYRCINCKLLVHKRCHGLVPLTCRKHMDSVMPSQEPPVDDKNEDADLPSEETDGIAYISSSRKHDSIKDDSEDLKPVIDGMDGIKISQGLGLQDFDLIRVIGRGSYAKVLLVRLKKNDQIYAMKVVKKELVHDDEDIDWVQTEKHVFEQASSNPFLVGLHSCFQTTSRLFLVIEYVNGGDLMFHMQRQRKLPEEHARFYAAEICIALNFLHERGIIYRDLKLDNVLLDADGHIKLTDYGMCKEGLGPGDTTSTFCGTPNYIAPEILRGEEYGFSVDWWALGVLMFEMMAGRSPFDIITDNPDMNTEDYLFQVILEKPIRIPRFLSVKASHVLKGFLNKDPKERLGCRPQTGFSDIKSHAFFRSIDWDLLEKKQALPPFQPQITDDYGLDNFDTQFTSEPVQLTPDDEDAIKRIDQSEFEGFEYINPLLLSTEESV

[9] = target: Protein kinase C gamma type (Homo sapiens, UniProt P05129); test: Inhibition of Protein kinase C gamma
[10] = Effective concentration for 50% inhibition of endothelial cell- based plasminogen activator activity relative to control by beta-PDBu stimulation; type: functional; outline: as §1
[11] = target: Protein kinase C delta type (Homo sapiens, UniProt Q05655); test: Inhibition of Protein kinase C delta
[12] = target: T3, Protein kinase C beta type (Homo sapiens, UniProt P05771); test: Inhibition of Protein kinase C beta 1
[13] = Concentration for 50% cell death determined by lysosomal staining in the neutral red viability assay.; settings: read-out: Tox50
Outline: (§2)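 Bovine retinal capillary endothelial cells, passages 3–10, were grown to confluence (10⁵ cells/well) in EGM with 10% FBS. Medium was switched to DME with 10% FBS 24 h before the assay. Compound in DMSO was added for 48 h at 37 °C. Viability was read by neutral red lysosomal staining, and the value is the concentration giving 50% cell death.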

[14] = target: T3, Protein kinase C beta type; test: Inhibition of Protein kinase C beta 2
[15] = target: Protein kinase C alpha type (Homo sapiens, UniProt P17252); test: Inhibition of Protein kinase C alpha
Protein kinase C (PKC) [16] = test: (§3) Inhibition of rat brain Protein kinase C
[17] = Inhibition of purified mammalian brain calcium [Ca(2+)]/Calmodulin dependent kinase
[18] = Effective concentration for 50% inhibition of Endothelial cell- based plasminogen activator activity relative to control by beta-PDBu stimulation; type: functional; outline: as §1
[19] = Concentration for 50% cell death determined by lysosomal staining in the neutral red viability assay; settings: read-out: Tox50; outline: as §2
Protein kinase C (PKC) [20] = test: as §3; remark: listed apart in the source
Outline: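 Purified rat-brain PKC was used as enzyme. Values are averages of at least three independent determinations, each from an eight-point titration curve.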

Protein kinase C delta type, sequence (Q05655 whole entry): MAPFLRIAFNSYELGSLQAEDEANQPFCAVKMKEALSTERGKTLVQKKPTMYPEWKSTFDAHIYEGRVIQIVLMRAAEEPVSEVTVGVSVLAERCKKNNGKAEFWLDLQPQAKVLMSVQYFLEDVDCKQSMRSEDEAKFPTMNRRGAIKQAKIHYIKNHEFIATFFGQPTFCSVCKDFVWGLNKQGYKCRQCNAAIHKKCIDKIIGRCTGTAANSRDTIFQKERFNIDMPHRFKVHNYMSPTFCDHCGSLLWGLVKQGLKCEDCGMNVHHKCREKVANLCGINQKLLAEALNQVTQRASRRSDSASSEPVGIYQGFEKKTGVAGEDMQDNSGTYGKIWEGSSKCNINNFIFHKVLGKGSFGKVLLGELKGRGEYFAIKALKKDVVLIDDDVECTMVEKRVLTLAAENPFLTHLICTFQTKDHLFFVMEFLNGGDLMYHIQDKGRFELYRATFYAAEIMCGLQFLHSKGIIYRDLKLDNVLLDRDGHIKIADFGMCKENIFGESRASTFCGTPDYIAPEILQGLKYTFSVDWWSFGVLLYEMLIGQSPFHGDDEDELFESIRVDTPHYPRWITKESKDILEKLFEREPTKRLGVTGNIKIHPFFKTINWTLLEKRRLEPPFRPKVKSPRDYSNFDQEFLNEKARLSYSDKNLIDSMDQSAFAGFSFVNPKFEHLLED
Protein kinase C eta type, sequence (P24723 whole entry): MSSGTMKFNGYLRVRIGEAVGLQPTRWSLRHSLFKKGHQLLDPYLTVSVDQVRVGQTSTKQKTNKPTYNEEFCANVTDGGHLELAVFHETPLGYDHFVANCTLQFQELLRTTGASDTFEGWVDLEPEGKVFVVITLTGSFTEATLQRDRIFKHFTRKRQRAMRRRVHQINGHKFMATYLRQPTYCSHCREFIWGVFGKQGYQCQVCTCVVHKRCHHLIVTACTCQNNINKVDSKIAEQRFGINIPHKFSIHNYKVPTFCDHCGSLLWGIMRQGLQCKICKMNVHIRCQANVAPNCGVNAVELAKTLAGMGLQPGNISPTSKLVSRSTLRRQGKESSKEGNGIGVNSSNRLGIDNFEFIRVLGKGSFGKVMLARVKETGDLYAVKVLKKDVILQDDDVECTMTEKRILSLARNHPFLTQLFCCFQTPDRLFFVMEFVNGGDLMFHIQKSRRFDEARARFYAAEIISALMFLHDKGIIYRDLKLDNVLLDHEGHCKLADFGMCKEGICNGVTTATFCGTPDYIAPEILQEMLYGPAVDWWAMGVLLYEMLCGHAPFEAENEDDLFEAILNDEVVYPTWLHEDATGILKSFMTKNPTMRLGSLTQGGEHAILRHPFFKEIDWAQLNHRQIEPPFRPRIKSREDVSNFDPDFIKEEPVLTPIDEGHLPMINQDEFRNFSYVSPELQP
T3 sequence (P05771 whole entry): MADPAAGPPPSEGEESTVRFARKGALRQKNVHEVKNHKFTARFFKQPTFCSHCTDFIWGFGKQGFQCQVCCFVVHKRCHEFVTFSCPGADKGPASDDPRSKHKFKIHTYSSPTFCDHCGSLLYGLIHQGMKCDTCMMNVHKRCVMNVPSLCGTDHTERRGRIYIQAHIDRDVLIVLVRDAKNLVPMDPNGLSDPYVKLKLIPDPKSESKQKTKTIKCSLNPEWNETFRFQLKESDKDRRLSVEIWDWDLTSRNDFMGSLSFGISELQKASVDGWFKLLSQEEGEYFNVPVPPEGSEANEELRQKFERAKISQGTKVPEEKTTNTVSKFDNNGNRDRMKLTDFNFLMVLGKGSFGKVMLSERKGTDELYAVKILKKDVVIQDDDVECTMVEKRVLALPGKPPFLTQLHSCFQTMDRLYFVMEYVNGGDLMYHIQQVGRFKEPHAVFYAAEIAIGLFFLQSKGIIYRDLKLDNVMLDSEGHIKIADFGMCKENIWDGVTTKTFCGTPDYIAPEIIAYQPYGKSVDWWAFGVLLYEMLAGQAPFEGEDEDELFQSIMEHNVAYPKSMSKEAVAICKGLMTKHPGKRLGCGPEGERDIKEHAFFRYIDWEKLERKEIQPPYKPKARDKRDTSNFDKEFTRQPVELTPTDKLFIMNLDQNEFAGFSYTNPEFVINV
Proto-oncogene tyrosine-protein kinase Src, sequence (P12931 2-536 limits assumed): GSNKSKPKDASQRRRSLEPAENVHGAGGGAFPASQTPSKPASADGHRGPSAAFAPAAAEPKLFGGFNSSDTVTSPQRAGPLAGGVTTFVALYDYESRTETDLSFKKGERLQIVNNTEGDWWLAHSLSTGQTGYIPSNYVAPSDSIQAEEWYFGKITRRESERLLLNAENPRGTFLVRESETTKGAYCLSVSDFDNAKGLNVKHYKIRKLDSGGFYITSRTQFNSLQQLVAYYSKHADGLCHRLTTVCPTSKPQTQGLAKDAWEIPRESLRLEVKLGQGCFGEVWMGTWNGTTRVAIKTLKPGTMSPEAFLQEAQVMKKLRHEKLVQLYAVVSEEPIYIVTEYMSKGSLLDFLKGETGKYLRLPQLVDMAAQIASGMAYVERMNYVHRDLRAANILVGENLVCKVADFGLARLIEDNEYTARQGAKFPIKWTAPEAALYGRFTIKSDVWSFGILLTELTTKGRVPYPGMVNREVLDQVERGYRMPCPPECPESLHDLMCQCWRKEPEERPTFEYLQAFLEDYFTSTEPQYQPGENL

Row | EC50 [5] [µM] | Compound | IC50 [1] [µM] | IC50 [2] [µM] | IC50 [3] [µM] | EC50 [4] [µM] | IC50 [6] [µM] | IC50 [7] [µM] | IC50 [8] [µM] | IC50 [9] [µM] | EC50 [10] [µM] | IC50 [11] [µM] | IC50 [12] [µM] | CC50 [13] [µM] | IC50 [14] [µM] | IC50 [15] [µM] | IC50 (Protein kinase C (PKC) [16]) [µM] | IC50 [17] [µM] | EC50 [18] [µM] | CC50 [19] [µM] | IC50 (Protein kinase C (PKC) [20]) [µM]
1 | 3 | O=C1NC(=O)C2=C1c1cn(c3ccccc13)CCO[C@H](CO)CCn1cc2c2ccccc21 | > 100 | > 100 | 79 | 3 | > 100 | 0.3 | 8.7 | 2 |  |  |  |  |  |  |  |  |  |  | 
2 |  | CNC[C@@H]1CCn2cc(c3ccccc32)C2=C(C(=O)NC2=O)c2cn(c3ccccc23)CCO1 | 49 |  | 1.1 | 0.24 |  | 0.031 |  | 0.27 | 0.24 | 0.17 |  |  |  |  |  |  |  |  | 
3 |  | O=C1NC(=O)C2=C1c1cn(c3ccccc13)CCO[C@H](CN1CCOCC1)CCn1cc2c2ccccc21 |  |  | > 5 | 3.5 |  | 1.7 | > 5 | 2.5 |  | 2 | 0.049 | > 20 | 0.038 |  |  |  |  |  | 
4 |  | O=C1NC(=O)C2=C1c1cn(c3ccccc13)CCO[C@H](CNS(=O)(=O)c1ccccc1)CCn1cc2c2ccccc21 | > 100 | > 100 | > 5 | > 2 | > 100 | 1.9 | > 5 | > 5 | > 2 | 0.88 |  | > 2 |  | > 5 | 10 |  |  |  | 
5 |  | NC[C@@H]1CCn2cc(c3ccccc32)C2=C(C(=O)NC2=O)c2cn(c3ccccc23)CCO1 | 83 | 89 | > 5 | 7.5 | > 100 | 0.24 |  | 2.1 | 7.5 | 2.6 |  | > 20 |  | 1.1 |  | 2.7 |  |  | 
6 |  | O=C1NC(=O)C2=C1c1cn(c3ccccc13)CCO[C@H](CNCc1ccccc1)CCn1cc2c2ccccc21 | > 100 | > 100 | 57 | 4.3 | > 100 | 2.5 | 54 | 6.5 | 4.3 | 7.8 | 0.33 | > 20 | 0.31 | 6.3 | 4.2 |  |  |  | 
7 |  | O=C1NC(=O)C2=C1c1cn(c3ccccc13)CCO[C@H](CN1CCCC1)CCn1cc2c2ccccc21 | > 100 | 11 | 3.8 | 0.55 | > 100 | 0.35 |  | 2.2 | 0.55 | 3.3 |  | > 10 |  | 3.5 |  | 5.3 |  |  | 
8 |  | CN1CCN(C[C@@H]2CCn3cc(c4ccccc43)C3=C(C(=O)NC3=O)c3cn(c4ccccc34)CCO2)CC1 |  |  | > 5 | 0.55 |  | 2 | > 5 | 3.2 |  | 2.8 | 0.03 | > 20 | 0.024 |  |  |  | 0.55 |  | 
9 |  | CN(C)C[C@@H]1CCn2cc(c3ccccc32)C2=C(C(=O)NC2=O)c2cn(c3ccccc23)CCO1 [RUBOXISTAURIN] | > 100 |  |  | 0.21 | > 100 | 0.052 |  | 0.3 |  |  |  |  |  |  |  | 6.2 |  | > 20 | 0.32
10 |  | CN[C@@H]1C[C@H]2O[C@@](C)([C@@H]1OC)n1c3ccccc3c3c4c(c5c6ccccc6n2c5c31)C(=O)NC4 [STAUROSPORINE] |  |  |  |  |  |  |  |  |  |  |  | < 0.02 |  |  |  | 0.004 |  |  | 
